Laboratory results: ChEMBL document CHEMBL1122260, “Synthesis and biological activity of prostaglandin lactones” (J Med Chem, 1983)
Activity calls are given as the source filed them. The rule behind the calls is not given here.

What was measured:
Rattus norvegicus [1] = species: Rattus norvegicus; experiment: Blood pressure potency in rat relative to PGE1 (100); format: functional
In short: (§1)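 Mature female albino rats, pentobarbital anesthesia (30 mg/kg ip, supplemented as needed), pretreated with atropine sulfate (0.08 mg sc) and pentolinium tartrate (2 mg iv). Test solutions or emulsions injected via femoral vein; carotid arterial pressure recorded by transducer. Change in mmHg (rise or fall) compared with standards: PGE1 for depressor, PGF2α for pressor responses.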

Gerbillinae [2] = experiment: Gerbil colon stimulation relative to PGE1 (100); Range is between (1-3); format: functional
In short: (§2)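 Isolated ascending colon from male gerbils (Meriones unguiculatus) mounted in de Jalon's solution (NaCl 154 mM, KCl 0.54 mM, CaCl2 0.27 mM, NaHCO3 1.78 mM, glucose 5.55 mM); isotonic contractions recorded with linear transducers in 5-mL baths.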

Rattus norvegicus [3] = species: Rattus norvegicus; experiment: Blood pressure potency in rat relative to PGE1 (100); value ranges from (0.1-0.3); format: functional; in short: as §1
Gerbillinae [4] = experiment: Gerbil colon stimulation relative to PGE1 (100); Range from (32-100); format: functional; in short: as §2
Rattus norvegicus [5] = species: Rattus norvegicus; experiment: Blood pressure potency in rat relative to PGF2-alpha (100); value ranges from (0.3-1); format: functional; in short: as §1
Rattus norvegicus [6] = experiment: in vivo urinary excretion of PGF2-alpha metabolite in rats, when administered sc (1 mg/rat) urinary excretion on day 2. Range is between (1.2-2.0); format: functional, Urine
Sus scrofa [7] = species: Sus scrofa; experiment: Plasma hydrolysis following 2 h incubation with hog liver esterase; format: functional
In short: (§3)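 Substrates incubated with saline (control), hog liver esterase, or rat, monkey or human blood plasma for 2 h or 20 h; released PGF2α quantified by radioimmunoassay as cross-reactivity with PGF2α antisera. PGF2α itself served as assay positive control. Substrate cross-reaction with the antisera determined separately.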

Monkey [8] = experiment: Plasma hydrolysis following 2 hr incubation with monkey plasma; format: functional, Cercopithecidae; in short: as §3
Monkey [9] = experiment: Plasma hydrolysis following 20 hr incubation with monkey plasma; format: functional, Cercopithecidae; in short: as §3
Homo sapiens [10] = species: Homo sapiens; experiment: Plasma hydrolysis following 20 hr incubation with human plasma; format: functional; in short: as §3
Homo sapiens [11] = species: Homo sapiens; experiment: Plasma hydrolysis following 2 hr incubation with human plasma; format: functional; in short: as §3
Rattus norvegicus [12] = experiment: in vivo Urinary excretion of PGF2-alpha metabolite in rats, when administered sc (1 mg/rat) urinary excretion on day. c1(27.2-31.1); format: functional, Urine
Rattus norvegicus [13] = species: Rattus norvegicus; experiment: Plasma hydrolysis following 20 hr incubation with rat plasma; format: functional; in short: as §3
Rattus norvegicus [14] = species: Rattus norvegicus; experiment: Plasma hydrolysis following 2 hr incubation with rat plasma; format: functional; in short: as §3
Sus scrofa [15] = species: Sus scrofa; experiment: Plasma hydrolysis following 20 hr incubation with hog liver esterase; format: functional; in short: as §3
Gerbillinae [16] = experiment: Gerbil colon stimulation relative to PGE1 (100); Range from (0.3-1); format: functional; in short: as §2
[17] = Plasma hydrolysis of percent cross reaction of substrate with PGF2-alpha antisera; format: ADME, cell-free; in short: as §3
Gerbillinae [18] = experiment: Gerbil colon stimulation relative to PGE1 (100); Range is between (0.3-1); format: functional; in short: as §2
Rattus norvegicus [19] = species: Rattus norvegicus; experiment: Blood pressure potency in rat relative to PGE1 (100). Range is between (10-32); format: functional; in short: as §1
Rattus norvegicus [20] = species: Rattus norvegicus; experiment: Blood pressure potency in rat relative to PGE1 (100). Range is between (0.1-3); format: functional; in short: as §1
Rattus norvegicus [21] = experiment: in vivo Urinary excretion of PGF2-alpha metabolite in rats, when administered sc (1 mg/rat) urinary excretion on day 2 Range is between (0.7-1.1).; format: functional, Urine
Rattus norvegicus [22] = experiment: in vivo Urinary excretion of PGF2-alpha metabolite in rats, when administered sc (1 mg/rat) urinary excretion on day 1 Range is between (1.3-1.6).; format: functional, Urine
Rattus norvegicus [23] = species: Rattus norvegicus; experiment: Blood pressure potency in rat relative to PGE1 (100); Range is between (1-3); format: functional; in short: as §1
Rattus norvegicus [24] = species: Rattus norvegicus; experiment: Blood pressure potency in rat relative to PGF2-alpha (100). Range is between (0.3-1); format: functional; in short: as §1
Gerbillinae [25] = experiment: Gerbil colon stimulation relative to PGE1 (100); format: functional; in short: as §2
Gerbillinae [26] = experiment: Gerbil colon stimulation relative to PGE1 (100); Ranges from (0.1-0.3); format: functional; in short: as §2
Rattus norvegicus [27] = species: Rattus norvegicus; experiment: Blood pressure potency in rat relative to PGE1 (100); IA means inactive; format: functional, organism-based; in short: as §1
Rattus norvegicus [28] = species: Rattus norvegicus; experiment: Blood pressure potency in rat relative to […]; T denotes toxic; format: organism-based; in short: as §1
Gerbillinae [29] = experiment: Gerbil colon stimulation relative to PGE1 (100); Range from (0.1-0.3); format: functional; in short: as §2
Rattus norvegicus [30] = species: Rattus norvegicus; experiment: Blood pressure potency in rat relative to PGF2-alpha (100). Range is between (32-100).; format: functional; in short: as §1
Rattus norvegicus [31] = experiment: in vivo urinary excretion of PGF2-alpha metabolite in rats, when administered sc (1 mg/rat) urinary excretion on day 1; format: functional, Urine
Rattus norvegicus [32] = experiment: in vivo urinary excretion of PGF2-alpha metabolite in rats, when administered sc (1 mg/rat) urinary excretion on day 2; format: functional, Urine
Rattus norvegicus [33] = experiment: In vivo urinary excretion of PGF2-alpha metabolite in rats, when administered sc (1 mg/rat) urinary excretion on day 2 Range is between (2.2-5.6).; format: functional, Urine
Rattus norvegicus [34] = experiment: In vivo urinary excretion of PGF2-alpha metabolite in rats, when administered sc (1 mg/rat) urinary excretion on day 1 Range is between (31.9-155).; format: functional, Urine
Gerbillinae [35] = experiment: Gerbil colon stimulation relative to PGE1 (100); Range is between (0.1-0.3); format: functional; in short: as §2
Rattus norvegicus [36] = species: Rattus norvegicus; experiment: Blood pressure potency in rat relative to PGE1 (100); value ranges from( 0.1-0.3); format: functional; in short: as §1
Gerbillinae [37] = experiment: Gerbil colon stimulation relative to PGE1 (100); Range from (1-3); format: functional; in short: as §2
Rattus norvegicus [38] = species: Rattus norvegicus; experiment: Blood pressure potency in rat relative to PGE1 (100); compound is biphasic and weak.; format: functional, organism-based; in short: as §1
Rattus norvegicus [39] = species: Rattus norvegicus; experiment: Blood pressure potency in rat relative to PGF2-alpha (100); value ranges from (3-10); format: functional; in short: as §1
Rattus norvegicus [40] = species: Rattus norvegicus; experiment: Blood pressure potency in rat relative to PGF2-alpha (100). Range is between(3-10).

## CCCCC[C@@H]1/C=C\C2C=CC(=O)[C@@H]2C/C=C\CCCC(=O)O1 (stereo not given in full)
Rattus norvegicus [1]
  Relative potency: 0.1
Gerbillinae [2]
  Relative potency: 0.1

## CCCCC(C)(C)[C@H](O)/C=C/C1[C@H](O)C[C@@H]2OC(=O)CCC/C=C\C[C@H]12 (stereo not given in full)
Rattus norvegicus [3]
  Relative potency: 0.1
Gerbillinae [4]
  Relative potency: 32

## CCCCC[C@H](O)/C=C/C1[C@@H]2C[C@@H](O)[C@H]1C/C=C\CCCC(=O)O2 (stereo not given in full)
Rattus norvegicus [5]
  Relative potency: 0.3
Rattus norvegicus [6]
  Urinary excretion: 1.6 µg
Sus scrofa [7]
  Hydrolysis: 28.3%
Monkey [8]
  Hydrolysis: 2.4%
Monkey [9]
  Hydrolysis: 15.5%
Homo sapiens [10]
  Hydrolysis: 0.6%
Homo sapiens [11]
  Hydrolysis: 0.2%
Rattus norvegicus [12]
  Urinary excretion: 27.2 µg
Rattus norvegicus [13]
  Hydrolysis: 80.6%
Rattus norvegicus [14]
  Hydrolysis: 43%
Sus scrofa [15]
  Hydrolysis: 100%
Gerbillinae [16]
  Relative potency: 0.3
[17]
  Cross reaction: 0.09%

## CCCCC[C@H](O)/C=C/C1C(=O)C[C@@H]2OC(=O)CCC/C=C\C[C@H]12 (stereo not given in full)
Gerbillinae [18]
  Relative potency: 0.3
Rattus norvegicus [19]
  Relative potency: 10

## CCCCC[C@H](O)/C=C/C1[C@H](O)C[C@@H]2OC(=O)CCC/C=C\C[C@H]12 (stereo not given in full)
Sus scrofa [7]
  Hydrolysis: 0.2%
Monkey [8]
  Hydrolysis: 0.06%
Monkey [9]
  Hydrolysis: 0.3%
Rattus norvegicus [20]
  Relative potency: 0.1
Homo sapiens [10]
  Hydrolysis: 0.4%
Homo sapiens [11]
  Hydrolysis: 0.06%
Rattus norvegicus [21]
  Urinary excretion: 0.9 µg
Rattus norvegicus [13]
  Hydrolysis: 0.8%
Gerbillinae [2]
  Relative potency: 1
Rattus norvegicus [14]
  Hydrolysis: 0.2%
Rattus norvegicus [22]
  Urinary excretion: 1.4 µg
Sus scrofa [15]
  Hydrolysis: 1.8%
[17]
  Cross reaction: < 0.05%

## CCCCC[C@@H]1/C=C\C2[C@H](O)CC(=O)[C@@H]2C/C=C\CCCC(=O)O1 (stereo not given in full)
Rattus norvegicus [23]
  Relative potency: 1
Gerbillinae [2]
  Relative potency: 1

## CCCCC[C@@H](/C=C/C1[C@H](O)C[C@H](O)[C@@H]1C/C=C\CCCC(=O)O)OC(C)=O (stereo not given in full)
Sus scrofa [7]
  Hydrolysis: 59.1%
Monkey [8]
  Hydrolysis: 3.6%
Monkey [9]
  Hydrolysis: 9.4%
Homo sapiens [10]
  Hydrolysis: 6.8%
Homo sapiens [11]
  Hydrolysis: 3.3%
Rattus norvegicus [13]
  Hydrolysis: 25.7%
Rattus norvegicus [14]
  Hydrolysis: 18%
Sus scrofa [15]
  Hydrolysis: 85%
[17]
  Cross reaction: 2.4%

## CCCCC[C@](C)(O)/C=C/C1[C@@H]2C[C@@H](O)[C@H]1C/C=C\CCCC(=O)O2 (stereo not given in full)
Rattus norvegicus [24]
  Relative potency: 0.3
Gerbillinae [25]
  Relative potency: <0.1

## O=C1CCC/C=C\C[C@@H]2C(/C=C\[C@@H](COc3ccccc3)O1)[C@H](O)C[C@@H]2O (stereo not given in full)
Gerbillinae [26]
  Relative potency: 0.1
Rattus norvegicus [27]
  Relative potency: inactive
Rattus norvegicus [28]
  Relative potency: Toxic

## CCCCC[C@@H]1/C=C\C2CCC(=O)[C@@H]2C/C=C\CCCC(=O)O1 (stereo not given in full)
Rattus norvegicus [1]
  Relative potency: <0.1
Gerbillinae [29]
  Relative potency: 0.1

## O=C1CCC/C=C\C[C@@H]2C(/C=C\[C@@H](CCc3ccccc3)O1)[C@H](O)C[C@@H]2O (stereo not given in full)
Rattus norvegicus [30]
  Relative potency: 32
Gerbillinae [25]
  Relative potency: <0.1

## CCCCC[C@H](O)/C=C/[C@@H]1[C@@H](C/C=C\CCCC(=O)O)[C@@H](O)C[C@H]1O [DINOPROST]
Rattus norvegicus [31]
  Urinary excretion: 252 µg
Sus scrofa [7]
  Hydrolysis: 100%
Monkey [8]
  Hydrolysis: 100%
Monkey [9]
  Hydrolysis: 100%
Homo sapiens [10]
  Hydrolysis: 100%
Homo sapiens [11]
  Hydrolysis: 100%
Rattus norvegicus [13]
  Hydrolysis: 100%
Rattus norvegicus [14]
  Hydrolysis: 100%
Sus scrofa [15]
  Hydrolysis: 100%
[17]
  Cross reaction: 100%
Rattus norvegicus [32]
  Urinary excretion: 14.5 µg

## CCCCC[C@@H]1/C=C\C2[C@H](O)C[C@H](O)[C@@H]2C/C=C\CCCC(=O)O1 (stereo not given in full)
Rattus norvegicus [33]
  Urinary excretion: 3.9 µg
Sus scrofa [7]
  Hydrolysis: 55.3%
Monkey [8]
  Hydrolysis: 8.4%
Rattus norvegicus [1]
  Relative potency: <0.1
Rattus norvegicus [34]
  Urinary excretion: 77.1 µg
Monkey [9]
  Hydrolysis: 41.7%
Homo sapiens [10]
  Hydrolysis: 57.9%
Homo sapiens [11]
  Hydrolysis: 55.6%
Rattus norvegicus [13]
  Hydrolysis: 58.7%
Rattus norvegicus [14]
  Hydrolysis: 51.4%
Sus scrofa [15]
  Hydrolysis: 75.6%
Gerbillinae [35]
  Relative potency: 0.1
[17]
  Cross reaction: 0.9%

## CCCCC[C@](C)(O)/C=C/C1[C@H](O)C[C@@H]2OC(=O)C(F)(F)CC/C=C\C[C@H]12 (stereo not given in full)
Rattus norvegicus [36]
  Relative potency: 0.1
Gerbillinae [37]
  Relative potency: 1

## CCCCC[C@@H]1/C=C\C2C(=O)CC(O)[C@@H]2C/C=C\CCCC(=O)O1 (stereo not given in full)
Rattus norvegicus [3]
  Relative potency: 0.1
Gerbillinae [29]
  Relative potency: 0.1

## CCCCC[C@@H]1/C=C\C2[C@H](O)CC(=O)[C@@H]2CCCCCCC(=O)O1 (stereo not given in full)
Rattus norvegicus [1]
  Relative potency: <0.1
Gerbillinae [25]
  Relative potency: <0.1

## O=C1CCC/C=C\C[C@H]2C(=O)C[C@@H](O)C2/C=C\[C@@H](CCc2ccccc2)O1 (stereo not given in full)
Rattus norvegicus [38]
  Relative potency: Weak
Gerbillinae [18]
  Relative potency: 0.3

## CCCCC[C@@H]1/C=C\C2[C@H](O)C[C@H](O)[C@@H]2CCCCCCC(=O)O1 (stereo not given in full)
Rattus norvegicus [1]
  Relative potency: <0.1
Gerbillinae [25]
  Relative potency: <0.1

## C[C@@](O)(/C=C/C1[C@H](O)C[C@@H]2OC(=O)CCC/C=C\C[C@H]12)CCc1ccccc1 (stereo not given in full)
Rattus norvegicus [39]
  Relative potency: 3
Gerbillinae [37]
  Relative potency: 1

## CCCCC[C@](C)(O)/C=C/C1[C@H](O)C[C@@H]2OC(=O)CCC/C=C\C[C@H]12 (stereo not given in full)
Gerbillinae [2]
  Relative potency: 1
Rattus norvegicus [40]
  Relative potency: 3
